For assay [1], the species on record is Homo sapiens. In words: Inhibitory activity of compound against hepatitis B virus (HBV) in growing cultures of 2.2.15 cells. In kind it is functional, cell-based. The following applies: HepG2 2.2.15. The procedure, abridged:
(§1)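 Growing cultures of 2.2.15 cells, used for both antiviral effect and cytotoxicity. IC50 and CC50 each come from five compound concentrations encompassing the value. Data are means of four replicate samples.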

Assay [2] relates to MRC5. In words: Cytotoxic activity of compound against uninfected MRC5 cells. In kind it is functional. The note with it: Homo sapiens. In outline: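 Uninfected MRC5 monolayers given the same six compound concentrations in triplicate and incubated 5 days. Minimum cytotoxic dose estimated by microscopic examination.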
In assay [3] the test system is CCRF-CEM. Briefly: Cytotoxic activity of compound against growing cultures of human leukemic T-cell lines CEM 100 uM. In kind it is functional.
The test system of assay [4] is MRC5. In words: Inhibitory activity of compound against human cytomegalovirus (HCMV) strain AD169 in monolayers of MRC5 cells. In kind it is functional, cell-based. The procedure, abridged:
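MRC5 human embryonic lung monolayers infected with HCMV AD169 at ca. 0.01 infectious particles/cell. Compound added at six concentrations, each in triplicate, then incubated 5 days. IC50 estimated from well HCMV DNA measured by blotting and quantitative specific DNA hybridization. Reported value is the mean of at least two determinations done at different times.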

Assay [5] concerns IM-9. Briefly: Cytotoxic activity of compound against growing cultures of human leukemicB-cell line IM-9 at 100 uM. Format: functional.
Assay [6] deals with MOLT-4. Briefly: Cytotoxic activity of compound against growing cultures of human leukemic T-cell lines Molt-4 100 uM. Format: functional.
The species entered for assay [7] is Homo sapiens. In words: Cytotoxic activity of compound against uninfected 2.2.15 cells. The note with it: HepG2 2.2.15. Format: functional. In outline: as §1
The test system of assay [8] is MOLT-4. Briefly: Cytotoxic activity of compound against growing cultures of human leukemic T-cell lines Molt-4 at 100 uM. Format: functional.
Assay [9] concerns CCRF-CEM. In words: Cytotoxic activity of compound against growing cultures of human leukemic T-cell lines CEM at 100 uM. Format: functional.
The test system of assay [10] is CCRF-CEM. Briefly: Cytotoxic activity of compound against growing cultures of human leukemic T-cell lines CEM. Format: functional. The procedure, abridged: (§2)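 Growing cultures of the human leukemic line (T-cell CEM or Molt 4; B-cell IM-9). CC50 taken from five compound concentrations spanning the CC50. Data are means of three replicate samples.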
Assay [11] relates to MOLT-4. In words: Cytotoxic activity of compound against growing cultures of human leukemic T-cell lines Molt-4. In kind it is functional. In outline:
as §2

Assay [12] relates to IM-9. Briefly: Cytotoxic activity of compound against growing cultures of human leukemicB-cell line IM-9. In kind it is functional. In outline:
as §2

The record followed here is ChEMBL document CHEMBL1129667, “Synthesis and antiviral activity of 2'-deoxy-4'-thio purine nucleosides” (J Med Chem, 1996).

SMILES strings stand for the structures.

One may read the IC50 as the midpoint of a concentration-inhibition curve. A low value points to inhibition by little substance. What is called CC50 is the concentration giving 50% cytotoxicity. High values mean lower toxicity to the cells, low ones greater toxicity to the cells.

Regarding `Nc1nc(Cl)c2ncn(C3CC(O)C(CO)S3)c2n1` (stereo unspecified), the IC50 in assay [1] was 0.001 µM; in assay [4], 0.1 µM. For the same molecule, the CC50 was 2 µM in assay [2]; 10 µM in [3]; 42 µM in assay [5]; 3.8 µM in assay [6]; > 0.2 µM in assay [7].
As to `CCCNc1nc(N)nc2c1ncn2C1CC(O)C(CO)S1` (stereo unspecified), the IC50 in [1] stood at 0.061 µM; in assay [4] it was 2 µM. Further, the cytotoxic concentration (CC50) was > 50 µM in assay [2] and > 0.2 µM in assay [7]. The figures for the Control in [8], in assay [9] and in assay [5] were 52%, 68% and 92%, respectively.
With `C=CCNc1nc(N)nc2c1ncn2C1CC(O)C(CO)S1` (stereo unspecified), the IC50 in [1] was determined as 0.058 µM; in assay [4], 1.5 µM. Besides, the CC50 in [2] was > 200 µM; in assay [10], 60 µM; in assay [11] it was 40 µM; in [7], > 0.2 µM. For the same molecule, the Control in assay [5] came out at 67%.
Turning to `CSc1nc(N)nc2c1ncn2C1CC(O)C(CO)S1` (stereo unspecified), the results for the IC50 in assay [1] and in [4] were 0.45 µM and 2 µM, respectively. Besides, the CC50 in [2] was > 20 µM; in [7], > 200 µM. Moreover, the Control in assay [8] came to 73%; in assay [9] it was 78%; in assay [5], 88%.
Consider `Nc1nc(N2CCCCC2)c2ncn(C3CC(O)C(CO)S3)c2n1` (stereo unspecified), for which the IC50 was 4 µM in assay [1] and 6 µM in assay [4]. Further, the CC50 in assay [2] and in assay [7] was > 200 µM each time. For the same molecule, the results for the Control in assay [8], in assay [9] and in assay [5] were 77%, 80% and 88%, respectively.
On to `COc1nc(N)nc2c1ncn2C1CC(O)C(CO)S1` (stereo unspecified), for which the IC50 amounted to 0.0025 µM in [1] and 0.062 µM in assay [4]. The CC50 was > 5 µM in assay [2]; 8 µM in assay [10]; 2 µM in [11]; 14 µM in [7]; 5 µM in assay [12].
As to `Nc1nc(O)c2ncn(C3CC(O)C(CO)S3)c2n1` (stereo unspecified), the IC50 in assay [1] came to 0.002 µM; in assay [4], 0.06 µM. The CC50 is 2 µM in assay [2]; 9 µM in assay [10]; 14 µM in [11]; 13 µM in assay [7]; 4 µM in assay [12].
As to `Nc1nc(N2CCCC2)c2ncn(C3CC(O)C(CO)S3)c2n1` (stereo unspecified), the IC50 in [1] was found to be 0.85 µM; in [4], 10 µM. The CC50 in assay [2] and in assay [7] was > 200 µM throughout. Besides, the figures for the Control in [8], in [9] and in assay [5] were 112%, 71% and 99%, respectively.
In the case of `Nc1nc(OCC2CC2)c2ncn(C3CC(O)C(CO)S3)c2n1` (stereo unspecified), the figures for the IC50 in [1] and in [4] were 0.035 µM and 0.6 µM, respectively. The CC50 in assay [2] is > 20 µM; in [10], 41 µM; in [11], 13 µM; in [7], > 0.2 µM; in assay [12], 61 µM.
As to `CCN(C)c1nc(N)nc2c1ncn2C1CC(O)C(CO)S1` (stereo unspecified), the IC50 in assay [1] came to 0.19 µM; in [4] it was 2 µM. Moreover, the CC50 in [2] was > 20 µM; in [7], > 200 µM. The Control worked out at 77% in assay [8], 69% in assay [9] and 85% in [5].
Turning to `CC(C)Nc1nc(N)nc2c1ncn2C1CC(O)C(CO)S1` (stereo unspecified), the values for the IC50 in assay [1] and in assay [4] were 0.3 µM and 4 µM, respectively. Besides, the CC50 is > 100 µM in assay [2] and > 200 µM in assay [7]. Besides, the figures for the Control in [8], in assay [9] and in assay [5] were 77%, 80% and 90%, respectively.
For the molecule `Nc1nc(NC2CC2)c2ncn(C3CC(O)C(CO)S3)c2n1` (stereo unspecified), the IC50 was 0.0072 µM in assay [1] and 0.2 µM in assay [4]. Also, the CC50 in assay [2] stood at 15 µM; in assay [7] it was 77 µM. The Control in assay [8] is 11%; in assay [9], 68%; in [5] it was 78%.
With `CN(c1nc(N)nc2c1ncn2C1CC(O)C(CO)S1)C1CC1` (stereo unspecified), the IC50 amounted to 0.3 µM in [1] and 2 µM in assay [4]. In addition, the CC50 in assay [2] was > 20 µM; in assay [11] it was 100 µM; in assay [7], 101 µM. Besides, the Control in assay [9] was 58%; in assay [5] it was 72%.
